Test results as given in ChEMBL document CHEMBL5661972, “In vitro biological activity of a novel small-molecule inhibitor of polo-like kinase 1” (Mol Cancer Ther, 2007).
The source made the active and inactive calls. The rule behind the calls is not given here.

Assays:
Aurora kinase A = molecular target: T1, Aurora kinase A (Homo sapiens, UniProt O14965); test: Inhibition of Aurora A (unknown origin)
T1 sequence (O14965 whole entry): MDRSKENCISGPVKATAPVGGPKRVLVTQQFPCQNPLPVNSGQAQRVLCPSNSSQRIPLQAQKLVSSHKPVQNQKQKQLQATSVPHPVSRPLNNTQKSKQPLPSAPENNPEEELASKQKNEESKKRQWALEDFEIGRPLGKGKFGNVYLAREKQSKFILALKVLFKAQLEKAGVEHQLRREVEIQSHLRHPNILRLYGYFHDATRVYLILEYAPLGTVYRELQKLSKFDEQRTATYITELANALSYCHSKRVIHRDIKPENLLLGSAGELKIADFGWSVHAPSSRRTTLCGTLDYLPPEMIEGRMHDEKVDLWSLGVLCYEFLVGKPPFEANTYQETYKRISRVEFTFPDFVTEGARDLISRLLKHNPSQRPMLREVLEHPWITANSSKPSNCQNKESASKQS

CDK1/Cyclin A = CDK1/Cyclin A (Homo sapiens, UniProt P06493); test: Inhibition of CDK1/cyclin A (unknown origin); assay type: protein-complex assay
[1] = Cytotoxicity against human HDF cells assessed as inhibition of cell growth; assay type: toxicity, cell-based; settings: HDF cells (NHDF, human dermal fibroblasts)
In short: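 Cells grown 3 days in 96-well plates, seeded so vehicle controls stay in log growth (MES-SA/DX5 7,000, MES-SA 6,000, HDF 5,000 per well). Exposed to 3-fold dilutions, 30–0.00152 μmol/L, in medium with 5% FBS, 50 μg/mL gentamicin and 0.3% (v/v) DMSO. HDF medium was low-glucose DMEM; MES-SA lines used McCoy's 5A.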

[2] = Selectivity ratio of IC50 for cytotoxicity against human HDF cells to IC50 for anti-proliferative activity against human HeLa cells; assay type: toxicity, cell-based; settings: HDF cells versus HeLa cells, read-out: Ratio IC50
[3] = Selectivity ratio of IC50 for cytotoxicity against human HDF cells to IC50 for antiproliferative activity against human HCT-116 cells; assay type: toxicity, cell-based; settings: HDF cells versus HCT-116 cells
[4] = Selectivity ratio of IC50 for cytotoxicity against human HDF cells to IC50 for antiproliferative activity against human HN5 cells; assay type: toxicity, cell-based; settings: HDF cells versus HN5 cells
[5] = Selectivity ratio of IC50 for cytotoxicity against human HDF cells to IC50 for antiproliferative activity against human PC-3 cells; assay type: toxicity, cell-based; settings: HDF cells versus PC-3 cells
[6] = Selectivity ratio of IC50 for cytotoxicity against human HDF cells to IC50 for antiproliferative activity against human RKO cells; assay type: toxicity, cell-based; settings: HDF cells versus RKO cells, read-out: Ratio IC50
NHDF [7] = test: Cytotoxicity against human HDF cells assessed as outgrowth of cells at 0.37 to 3.3 micromol/L incubated for 72 hrs by methylene blue staining based analysis; assay type: toxicity, cell-based; settings: dose 0.37-3.3 µmol/L
In short: (§1)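 HDF seeded at 1,300 and H460 at 600 per well in 96-well plates. After 24 h, exposed to vehicle (0.3% DMSO) or compound at 0.37–30 μmol/L for 72 h. Wells were then washed with PBS and refed with drug-free medium containing gentamicin. Regrowth was followed by methylene blue staining at set time points over 13 days in total.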

NCI-H460 [8] = test: Antiproliferative activity against human NCI-H460 cells assessed as outgrowth of cells at 0.37 micromol/L incubated for 72 hrs; assay type: functional, cell-based; settings: dose 0.37 µmol/L; in short: as §1
NHDF [9] = test: Induction of cell cycle arrest in human HDF cells assessed as accumulation of cells at G1 phase at 1 micromol/L incubated for 24 hrs by propidium iodide staining based flow cytometry analysis (reference value: 57.0 %); assay type: toxicity; settings: 1 µM, dose 1 µmol/L
In short: (§2)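 Cells seeded in six-well plates at densities that keep them in log growth (HDF 120,000, 60,000 or 30,000; H460 100,000, 50,000 or 25,000 per well for 24, 48 or 72 h). Treated with 1 or 3 μmol/L. Floating and adherent cells collected, ethanol-fixed, permeabilized with Triton X-100 and stained with propidium iodide. DNA content read by flow cytometry as % singlet cells.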

NHDF [10] = test: Induction of cell cycle arrest in human HDF cells assessed as accumulation of cells at G1 phase at 3 micromol/L incubated for 24 hrs by propidium iodide staining based flow cytometry analysis (reference value: 57.0 %); assay type: toxicity; settings: 3 µM, dose 3 µmol/L; in short: as §2
NHDF [11] = test: Induction of cell cycle arrest in human HDF cells assessed as accumulation of cells at Sub-2N phase at 1 micromol/L incubated for 24 hrs by propidium iodide staining based flow cytometry analysis (reference value: 0.2 %); assay type: toxicity; settings: 1 µM, dose 1 µmol/L; in short: as §2
NHDF [12] = test: Induction of cell cycle arrest in human HDF cells assessed as accumulation of cells at G1 phase at 3 micromol/L incubated for 48 hrs by propidium iodide staining based flow cytometry analysis (reference value: 72.8 %); assay type: toxicity; settings: 3 µM, dose 3 µmol/L; in short: as §2
NHDF [13] = test: Induction of cell cycle arrest in human HDF cells assessed as accumulation of cells at G1 phase at 1 micromol/L incubated for 72 hrs by propidium iodide staining based flow cytometry analysis (reference value: 85.6 %); assay type: toxicity; settings: 1 µM, dose 1 µmol/L; in short: as §2
NHDF [14] = test: Induction of cell cycle arrest in human HDF cells assessed as accumulation of cells at G1 phase at 3 micromol/L incubated for 72 hrs by propidium iodide staining based flow cytometry analysis (reference value: 85.6 %); assay type: toxicity; settings: 3 µM, dose 3 µmol/L; in short: as §2
NHDF [15] = test: Induction of cell cycle arrest in human HDF cells assessed as accumulation of cells at S phase at 3 micromol/L incubated for 72 hrs by propidium iodide staining based flow cytometry analysis (reference value: 3.6 %); assay type: toxicity; settings: 3 µM, dose 3 µmol/L; in short: as §2
NHDF [16] = test: Induction of cell cycle arrest in human HDF cells assessed as accumulation of cells at G2-M phase at 1 micromol/L incubated for 72 hrs by propidium iodide staining based flow cytometry analysis (reference value: 8.2 %); assay type: toxicity; settings: 1 µM, dose 1 µmol/L; in short: as §2
NCI-H460 [17] = test: Induction of cell cycle arrest in human NCI-H460 cells assessed as accumulation of cells at S phase at 1 micromol/L incubated for 24 hrs by propidium iodide staining based flow cytometry analysis (reference value: 23.2 %); assay type: functional; settings: dose 1 µmol/L, at 1 µM
NCI-H460 [18] = test: Induction of cell cycle arrest in human NCI-H460 cells assessed as accumulation of cells at S phase at 3 micromol/L incubated for 48 hrs by propidium iodide staining based flow cytometry analysis (reference value: 18.5 %); assay type: functional; settings: dose 3 µmol/L, at 3 µM
NCI-H460 [19] = test: Induction of cell cycle arrest in human NCI-H460 cells assessed as accumulation of cells at G2-M phase at 1 micromol/L incubated for 48 hrs by propidium iodide staining based flow cytometry analysis (reference value: 22.5 %); assay type: functional; settings: dose 1 µmol/L, at 1 µM
NCI-H460 [20] = test: Induction of cell cycle arrest in human NCI-H460 cells assessed as accumulation of cells at Sub-2N phase at 1 micromol/L incubated for 48 hrs by propidium iodide staining based flow cytometry analysis (reference value: 2.5 %); assay type: functional; settings: dose 1 µmol/L, at 1 µM
NCI-H460 [21] = test: Induction of cell cycle arrest in human NCI-H460 cells assessed as accumulation of cells at Sub-2N phase at 1 micromol/L incubated for 72 hrs by propidium iodide staining based flow cytometry analysis (reference value: 2.1 %); assay type: functional; settings: dose 1 µmol/L, at 1 µM

Sequence of CDK1/Cyclin A (P06493 whole entry): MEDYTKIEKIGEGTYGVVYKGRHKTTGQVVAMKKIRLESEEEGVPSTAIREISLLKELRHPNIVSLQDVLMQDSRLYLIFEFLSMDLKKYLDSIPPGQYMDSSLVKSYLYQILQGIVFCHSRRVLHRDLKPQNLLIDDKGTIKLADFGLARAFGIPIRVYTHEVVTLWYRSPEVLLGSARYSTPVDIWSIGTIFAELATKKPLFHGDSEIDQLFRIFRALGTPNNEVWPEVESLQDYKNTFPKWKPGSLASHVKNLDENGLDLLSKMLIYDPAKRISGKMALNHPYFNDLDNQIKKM
Sequence of CDK1/Cyclin A (P20248 whole entry, further chain): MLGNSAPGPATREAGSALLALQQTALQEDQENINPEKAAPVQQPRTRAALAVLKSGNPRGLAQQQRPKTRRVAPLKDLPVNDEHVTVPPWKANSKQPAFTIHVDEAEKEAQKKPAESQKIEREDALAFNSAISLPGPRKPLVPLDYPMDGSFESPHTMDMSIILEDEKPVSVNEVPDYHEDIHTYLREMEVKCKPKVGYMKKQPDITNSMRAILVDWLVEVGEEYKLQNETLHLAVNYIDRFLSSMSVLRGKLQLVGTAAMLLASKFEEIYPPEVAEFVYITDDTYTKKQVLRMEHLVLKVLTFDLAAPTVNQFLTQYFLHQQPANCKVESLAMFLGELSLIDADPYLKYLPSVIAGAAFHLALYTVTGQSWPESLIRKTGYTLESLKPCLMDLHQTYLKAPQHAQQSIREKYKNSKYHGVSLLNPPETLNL

With COc1cc2ncn(-c3cc(OCc4ccccc4C(F)(F)F)c(C(N)=O)s3)c2cc1OC [GW843682X] the IC50 (Aurora kinase A) was 4.8 µM, the IC50 (CDK1/Cyclin A) was greater than 10 µM and the IC50 [1] was 6.14 µM. It also gave a selectivity ratio [2] greater than 10, a selectivity ratio [3] of 8.8 and a selectivity ratio [4] of 9. The selectivity ratio [5] was 0.9, the selectivity ratio [6] was greater than 10 and the Activity (NHDF [7]) was “Toxic”. For the same compound, the Activity (NCI-H460 [8]) was “Active”, the Activity (NHDF [9]) was 54.2% and the Activity (NHDF [10]) was 21.1%. For the same compound, the Activity (NHDF [11]) was 0.3%, the Activity (NHDF [12]) was 11.3% and the Activity (NHDF [13]) was 66.2%. For the same compound, the Activity (NHDF [14]) was 5.6%, the Activity (NHDF [15]) was 8% and the Activity (NHDF [16]) was 21.6%. It also gave an Activity (NCI-H460 [17]) of 18.2%, an Activity (NCI-H460 [18]) of 8% and an Activity (NCI-H460 [19]) of 11.2%. For the same compound, the Activity (NCI-H460 [20]) was 14.4% and the Activity (NCI-H460 [21]) was 16%.
